Compound activity from PubChem BioAssay.
Only some compounds are listed: those with a hit (about 1.7% of all), similar ones and a draw of the others.
Runt-CBFb FRET: inhibitors of RUNX1 Runt–CBFb binding, primary screen, biochemical, FRET, Cerulean-Runt, Venus-CBFb, uHTS | Runt-related transcription factor 1 (Homo sapiens) + Core-binding factor subunit beta … | Cerulean-Runt/Venus-CBFb FRET ratio 530/480, 1 h | inhibition, % at 20 µM | 0.46% of 220,000 active | AID 1496, 2009;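 active = inhibition over about 50% at 20 µM in the single-dose screen, limit read from the data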;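 note: 0% = DMSO wells and 100% = excess unlabeled CBFb competitor control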
Target sequence (Q01196 whole entry, looked up): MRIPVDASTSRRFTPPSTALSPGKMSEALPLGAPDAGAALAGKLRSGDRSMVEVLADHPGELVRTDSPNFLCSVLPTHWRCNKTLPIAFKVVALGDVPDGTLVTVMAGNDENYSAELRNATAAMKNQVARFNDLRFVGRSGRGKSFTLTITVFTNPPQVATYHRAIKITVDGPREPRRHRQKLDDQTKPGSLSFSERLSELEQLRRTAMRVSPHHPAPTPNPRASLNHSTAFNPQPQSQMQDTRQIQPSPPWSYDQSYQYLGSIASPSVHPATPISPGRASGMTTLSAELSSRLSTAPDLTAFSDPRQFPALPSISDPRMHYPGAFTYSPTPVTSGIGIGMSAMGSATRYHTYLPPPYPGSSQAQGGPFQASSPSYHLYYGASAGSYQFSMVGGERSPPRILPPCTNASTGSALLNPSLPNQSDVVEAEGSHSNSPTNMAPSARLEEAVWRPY
Target sequence (Q13951 whole entry, looked up): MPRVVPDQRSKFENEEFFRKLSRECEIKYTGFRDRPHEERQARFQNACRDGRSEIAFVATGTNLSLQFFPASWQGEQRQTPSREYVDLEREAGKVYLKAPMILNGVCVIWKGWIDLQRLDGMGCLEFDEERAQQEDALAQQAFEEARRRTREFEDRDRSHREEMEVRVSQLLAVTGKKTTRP
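Schedule: protein complex preformed 1 h, compound exposure 1 h, room temperature, dark; test system: Cerulean-labeled Runt domain protein; amount: 100 nM per protein; buffer or medium: Tris 50 mM pH 7.5, KCl, K2SO4, 0.01% BSA; read-out: loss of energy transfer signal; detection: FRET fluorescence; controls: 5 µM unlabeled CBFb as full-inhibition high control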
Runt-SMMHC FRET: inhibitors of RUNX1 Runt–CBFb-SMMHC binding, primary screen, biochemical, FRET, Cerulean-Runt, Venus-CBFb-SMMHC, uHTS; Runt-related transcription factor 1 (Homo sapiens) + Core-binding factor subunit beta …; Cerulean-Runt/Venus-CBFb-SMMHC FRET ratio 530/480, 1 h; inhibition, % at 20 µM; 0.74% of 220,000 active; AID 1434, 2008;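 active = mean inhibition across duplicate retests at 20 µM reaching about 50%, limit read from the data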;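 note: 0% = DMSO wells and 100% = wells with excess untagged CBFb-SMMHC; inhibitors lower the FRET ratio by blocking Runt binding to CBFb-SMMHC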
RanGTP-Impb inh: inhibitors of RanGTP-importin-beta interaction, primary screen, biochemical, FRET, CFP-Ran, YFP-importin-beta, homogeneous; AID 2216, 2009; inhibition, % (test concentration not listed); cell-free CFP-Ran/YFP-importin-beta FRET ratio; Ran GTPase (GTP-bound) - importin-beta complex; 1.1% of 300,000 active;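 active = more than half of the replicate wells show a fall in the fluorescence ratio signal beyond about 16%, limit read from the data, passing the limit was not always enough; inconclusive = exactly half of the replicate wells pass the set limit; inactive = fewer than half of replicates pass the limit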;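 note: 0% = DMSO wells and 100% = Ran loaded with GDP instead of GTP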
Hck Nef HTS: inhibitors of Nef-activated human Hck kinase, primary screen, biochemical, Z-Lyte FRET, 384-well, Hck-YEEI | Tyrosine-protein kinase HCK (Homo sapiens), P08631 | Recombinant Hck-YEEI plus Nef, Z-Lyte FRET kinase assay | inhibition, % at 20 µM | 0.68% of 220,000 active | AID 463187, 2010;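 active = Hck-Nef kinase inhibition above about 50%, limit read from the data; inactive = inhibition below that limit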;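 note: 0% = DMSO with Hck plus Nef and 100% = Hck alone without Nef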
Runt-CBFb TRFRET: inhibitors of RUNX1 Runt–CBFb binding, biochemical, TR-FRET; shares compounds with Runt-CBFb FRET; 20% of 480 active; inhibition, % at 20 µM; TR-FRET RUNX1 Runt domain-CBFb binding; AID 1502, 2009; in the data active = inhibition above about 40%
YIC FRET counter: YIC intramolecular FRET probe signal interference, dose response, counter-screen for RanGTP-importin-beta inhibitor project, biochemical, fluorescence FRET; 40% of 1,000 active; Purified YIC probe, intramolecular FRET ratio YFP/CFP; IC50, µM; shares compounds with RanGTP-Impb inh;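 active = fitted half-maximal inhibitory concentration no more than tenfold above the top dose tested; inconclusive = flat fit with 30 to 70% activity, or poor fit; inactive = half-maximal concentration beyond tenfold above the top dose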
Hck-Nef confirm: retest of Hck:Nef kinase inhibitor hits, confirmation, biochemical, Z-Lyte FRET, 384-well, p-Tyr peptide counterscreen; calls only at 10 µM; Recombinant Hck-YEEI:Nef, Z-Lyte FRET kinase assay; shares compounds with Hck Nef HTS; 28% of 1,300 active; AID 463188, 2010;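 active = average inhibition of at least 50%, with Z-scores no higher than 3 in both the phospho-tyrosine peptide and fluorescence counterscreens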
The depositor's hits bear a star; i = inactive; ? = inconclusive; . = no result given; + = active, no number.

SMILES	Runt-CBFb FRET	Runt-SMMHC FRET	RanGTP-Impb inh	Hck Nef HTS	others
O=C1NC(=O)N(Cc2ccccc2)C(=O)/C1=C\N1CCCc2ccccc21	37	48	27*	0	YIC FRET counter=>50
CC1CN(C)C(C)(C)CC1(O)c1ccccc1 (stereo unspecified)	0	-1	3	0
N#Cc1ccccc1NC(=O)CN1CC=C(c2ccccc2)CC1	-3	-1	2	55*	Hck-Nef confirm=i
COC1C(OC(=O)c2ccc(C)[nH]2)C(O)C(Oc2ccc3c(O)c(NC(=O)c4ccc(O)c(CC=C(C)C)c4)c(=O)oc3c2Cl)OC1(C)C (stereo unspecified)	-1	-10	.	55*	Hck-Nef confirm=i
C=CCn1c(O)c(C(C)=NCCc2ccccc2)c(=O)[nH]c1=O	1	-4	23*	-2	YIC FRET counter=>50
CCCCCCn1c(=O)c(C(=O)Nc2c(C)n(C)n(-c3ccccc3)c2=O)c(O)c2ccccc21	-12	-8	0	22
CCOC(=O)C1=CC(=C2C(=O)N(CC)C(=S)N(CC)C2=O)c2ccccc2O1	19	29	-1	41
CCN(CC)CCN=Cc1c(O)n(CCc2ccccc2)c(=O)[nH]c1=O	1	3	1	62*	Hck-Nef confirm=i
O=C(CCc1nnc2ccc(NCc3ccccc3)nn12)N1CCC2(CC1)OCCO2	.	.	10	.
COCCNC(=O)c1c(NC(=O)c2ccco2)n(Cc2ccccc2)c2nc3ccccc3nc12	33	98*	31*	8	YIC FRET counter=0.93*
COCCCn1c(N)c(C(=O)NCc2ccco2)c2nc3ccccc3nc21	60*	81*	58*	43	Runt-CBFb TRFRET=34
Nc1c(C(=O)NCCc2ccccc2)c2nc3ccccc3nc2n1CCN1CCOCC1	58*	91*	78*	53*	Runt-CBFb TRFRET=23;Hck-Nef confirm=i
NS(=O)(=O)c1ccc(N2CCNCC2)cc1	-2	-3	3	21
CCN(CC)C(=O)c1ccc2c(c1)C1C(Cl)C(Sc3ccccc3[N+](=O)[O-])CC1C(C(=O)O)N2 (stereo unspecified)	11	2	1	63*	Hck-Nef confirm=i
CC(C)(C)NC(=O)NC(=O)CN1CC=C(c2ccccc2)CC1	1	-1	.	19
O=C(N/N=C/c1c(O)n(C2CCCCC2)c(=S)[nH]c1=O)c1ccccc1O	.	.	13	.
COCCCn1c(N)c(C(=O)OC(C)COC)c2nc3ccccc3nc21 (stereo unspecified)	79*	94*	25*	37	YIC FRET counter=27*
CC/C(=N\NC(=O)c1ccccc1)c1c(O)n(Cc2ccccc2)c(=O)[nH]c1=O	0	3	6	0
O=P(Oc1ccccc1)(Oc1ccccc1)c1ccccc1	2	-5	3	0
CCC(C)C1(CC)C(=O)NC(=O)N=C1N (stereo unspecified)	3	-5	1	-1
Nc1c(C(=O)NCCN2CCOCC2)c2nc3ccccc3nc2n1Cc1ccco1	72*	.	64*	58*	Hck-Nef confirm=i
C=CCn1c(O)c(C(CC)=NCCc2ccccc2)c(=O)[nH]c1=O	-1	0	0	-19
CCC(C)OC(=O)c1c(N)n(Cc2cccs2)c2nc3ccccc3nc12 (stereo unspecified)	53*	94*	12	7	Runt-CBFb TRFRET=29
CCOC(=O)c1c(N)n(CCN2CCCCC2)c2nc3ccccc3nc12	41	99*	51*	29	YIC FRET counter=45*
O=C1NC(=O)C(=Cc2coc3ccccc3c2=O)C(=O)N1	-1	-4	-1	97*	Hck-Nef confirm=+
SMILES	Runt-CBFb FRET	Runt-SMMHC FRET	RanGTP-Impb inh	Hck Nef HTS	others
O=C(N/N=C/c1c(O)n(CCc2ccccc2)c(=O)[nH]c1=O)c1ccccc1	1	3	-3	13
COCCOC(=O)C1=C(C)OC(N)=C(C(=O)OC)C12C(=O)Nc1ccccc12 (stereo unspecified)	-1	2	16*	0	YIC FRET counter=>50
CC(C)CCNC(=O)c1c(N)n(CC2CCCO2)c2nc3ccccc3nc12 (stereo unspecified)	2	20	93*	58*	Hck-Nef confirm=i
O=c1[nH]c(O)c(C=Nc2ccc(Cl)c(C(F)(F)F)c2)c(=O)[nH]1	.	.	0	.
COCCN1Cc2cc(=O)n3c([nH]c4ccccc43)c2C1=N	18	41	-15	34
COCCCn1c(N)c(C(=O)Nc2ccccc2)c2nc3ccccc3nc21	7	16	19*	16	YIC FRET counter=25*
CC#CP(=O)(OC)C(O)(CF)c1ccccc1 (stereo unspecified)	0	6	-1	0
Cc1cccc(-n2c(O)c(/C=C/C=Nc3ccccc3)c(=O)[nH]c2=O)c1	31	75	34*	6	YIC FRET counter=2.8*
Nc1c(C(=O)NCCN2CCOCC2)c2nc3ccccc3nc2n1Cc1ccccc1	78*	81*	63*	95*
COc1ccc(NC(=O)[C@@H](NC(=O)N2C[C@H]3C[C@@H](C2)c2cccc(=O)n2C3)C(C)C)cc1	.	.	0	.
Cc1nc2ccc(Cl)cc2c(-c2ccccc2)c1C(=O)O	-1	2	2	-2
CCCCCn1c(=O)c(C(=O)Nc2ccccc2)c(O)c2ccccc21	.	.	4	.
O=C(Cc1ccccc1)OCCN1CCOCC1	0	6	2	5
N#Cc1c(/N=C/c2ccc(O)cc2O)sc2c1C1CCN2CC1	64*	59*	39*	4	YIC FRET counter=>26
O=C1NC(=O)C(=Cc2ccc(-c3ccccc3[N+](=O)[O-])o2)C(=O)N1	20	27	0	76*	Hck-Nef confirm=+
NC(=S)N/N=C/c1coc2ccccc2c1=O	1	2	0	53*	Hck-Nef confirm=i
CCOc1cc2c(cc1OCC)-n1cccc1C(c1cccc([N+](=O)[O-])c1)NC2 (stereo unspecified)	.	.	4	.
